This passage reports IC50, ED50 and inhibition results from ChEMBL document CHEMBL1121601, “Synthesis and anxiolytic activity of a series of pyrazino[1,2-a][1,4]benzodiazepine derivatives” (J Med Chem, 1980).

Active and inactive are the calls of the source. The rule behind the calls is not given here.

Test [1] can be described thus: Compound was evaluated for in vitro inhibition of histamine activated adenylate cyclase in guinea pig cerebral cortex. The test is classed as functional, tissue-based, Cavia porcellus. A digest of the protocol: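 Cell-free vesicle preparation from guinea pig cerebral cortex, preincubated with [³H]adenine to label the endogenous ATP pool as [³H]ATP. Test agents were then assessed for blocking histamine activation of adenylate cyclase.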

Test [2] has as its system Rattus norvegicus. The test is described as follows: Ability to reduce the incidence of metrazole-induced seizures in rats (administered perorally or at standard dose of 30 mg/kg ); Inactive. The test is classed as functional, organism-based. Details: dose 30 mg/kg.
Test [3] has as its target GABA-A receptor; anion channel. The experiment in a line: Displacement of [3H]diazepam from GABA-A receptor in rat synaptosomal membranes. The test is classed as cell membranes, Membrane. Summed up:
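Test agents over a wide concentration range, triplicate tubes per concentration. […] IC50 for inhibition of specific binding read graphically.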

The species named for test [4] is Rattus norvegicus. The experiment in a line: Ability to inhibit the uptake of serotonin (5-HT) by crude synaptosomes from rat whole brain. The test is classed as functional. Summed up:
(§1)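 Crude synaptosomes from rat whole brain, per Thornberg and Moore with minor changes. Incubated 5 or 15 min with L-[3H]norepinephrine (20 or 21.2 nM unless otherwise specified) or [3H]serotonin (9.2-14 nM unless otherwise specified). Test agents dissolved in ethanol; final ethanol 1% (v/v).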

The species named for test [5] is Rattus norvegicus. The test is described as follows: Ability to inhibit the uptake of norepinephrine (NE) by crude synaptosomes from rat whole brain. The test is classed as functional. Summed up: as §1
The target of test [6] is Tyrosine 3-monooxygenase (Rattus norvegicus) (UniProt P04177). The experiment in a line: Compound was tested to block the inhibition of tyrosine hydroxylase by apomorphine at 1 uM. A digest of the protocol: (§2)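 Tyrosine hydroxylase in synaptosomes, run essentially per Bronaugh and co-workers. Percent prevention of apomorphine inhibition = (% control activity with compound + Apo − % control with Apo)/(% control with compound alone − % control with Apo) × 100.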

Test [7] has the same target. The experiment in a line: Compound was tested to block the inhibition of tyrosine hydroxylase by apomorphine at 10 uM. Summed up: as §2

Chain of Tyrosine 3-monooxygenase (Rattus norvegicus) (P04177 whole entry): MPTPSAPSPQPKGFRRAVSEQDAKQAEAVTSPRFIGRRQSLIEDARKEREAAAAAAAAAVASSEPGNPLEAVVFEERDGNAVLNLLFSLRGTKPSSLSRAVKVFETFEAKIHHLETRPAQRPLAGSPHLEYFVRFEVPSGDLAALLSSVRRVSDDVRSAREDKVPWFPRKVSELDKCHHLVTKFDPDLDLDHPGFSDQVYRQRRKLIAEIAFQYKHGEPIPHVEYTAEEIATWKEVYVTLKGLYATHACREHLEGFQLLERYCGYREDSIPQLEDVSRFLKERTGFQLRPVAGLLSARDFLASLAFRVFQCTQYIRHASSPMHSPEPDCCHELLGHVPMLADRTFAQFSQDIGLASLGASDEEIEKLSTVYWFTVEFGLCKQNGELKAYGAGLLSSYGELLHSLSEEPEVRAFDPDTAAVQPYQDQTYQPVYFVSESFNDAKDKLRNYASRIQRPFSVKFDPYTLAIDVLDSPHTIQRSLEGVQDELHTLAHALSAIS

As a reminder, the IC50 is the midpoint of a concentration-inhibition curve. Higher therefore signals lower potency. On to `CN1CCN2c3ccc(Cl)cc3C(Cc3ccccc3)=NCC2C1` (stereo not drawn), for which the IC50 in test [1] is > 50 µM; in test [3], > 100 µM. Moreover, in the test with Rattus norvegicus [2], the ED50 entry is “inactive”.

Turning to `CC(=O)N1Cc2c(ccc(Cl)c2-c2ccccc2)N2CCN(C)CC2C1` (stereo not drawn), the ED50 result with Rattus norvegicus [2] was “inactive”. Besides, the IC50 in test [3] was > 100 µM.

`CNCCCN1c2ccccc2CCc2ccccc21` [DESIPRAMINE]: the 50% inhibitory concentration (IC50) in test [1] came to 10.5 µM; in the test listed under Rattus norvegicus [4] it was 6.5 µM; in the test filed under Rattus norvegicus [5], 0.08 µM.

What is called inhibition is how much of the control response was suppressed. A high value points to a strong effect. Turning to `CN1C(=O)CN=C(c2ccccc2)c2cc(Cl)ccc21`, in test [6], the inhibition was 23%.

As for `CC1=NCC2CN(C)CCN2c2ccc(Cl)cc21` (stereo not drawn), the 50% inhibitory concentration (IC50) in test [1] is 5 µM; in test [3] it was > 100 µM. The ED50 result with Rattus norvegicus [2] was “inactive”.

As for `CN1CCN2c3ccccc3Cc3ccccc3C2C1` (stereo not drawn) [MIANSERIN], the values for the concentration for half-maximal inhibition (IC50) (in test [1]; in the test listed under Rattus norvegicus [4]; in the test listed under Rattus norvegicus [5]) were 0.19 µM, 35 µM and 36 µM, respectively.

Consider `CN1CCN2c3ccc(Cl)c(-c4ccccc4)c3CNCC2C1` (stereo not drawn), for which the IC50 was > 50 µM in test [1] and > 100 µM in test [3]. Besides, the ED50 result in the test with Rattus norvegicus [2] was “inactive”.

Turning to `CN1CCN2c3ccc(Cl)cc3C(c3ccccc3Cl)=NCC2C1` (stereo not drawn), the IC50 in test [1] was 30 µM; in the test filed under Rattus norvegicus [4] it was 45 µM; in test [3], 0.8 µM; in the test listed under Rattus norvegicus [5] it was 30 µM.

For the compound `CN(C)CCCN1c2ccccc2CCc2ccc(Cl)cc21` [CLOMIPRAMINE], the IC50 in test [1] was found to be 4.4 µM; in the test listed under Rattus norvegicus [4], 0.75 µM; in the test listed under Rattus norvegicus [5], 9.5 µM.

Regarding `CN1CCN2c3ccc(Cl)cc3C(c3ccccc3)=NCC2C1` (stereo not drawn), the IC50 in test [1] and in test [3] was 9 µM throughout. Besides, the ED50 entry in the test on Rattus norvegicus [2] was “inactive”.

`O=C(CCCN1CCC(O)(c2ccc(Cl)cc2)CC1)c1ccc(F)cc1` came in with an inhibition in test [6] of 28%.

For the compound `CN1CCN2c3ccc(Cl)cc3C(c3ccc(Cl)cc3)=NCC2C1` (stereo not drawn), the values for the half-maximal inhibitory concentration (IC50) in test [1] and in test [3] were > 50 µM and > 100 µM, respectively. Moreover, the ED50 result with Rattus norvegicus [2] is “inactive”. In addition, the inhibition in test [7] came out at 10%.
